The source of these data is ChEMBL document CHEMBL5143527, “Discovery and optimization of cyclohexane-1,4-diamines as allosteric MALT1 inhibitors” (Eur J Med Chem, 2022).

Series [1] in a line: Passive permeability of compound across apical to basolateral in human Caco2 cells at 10 uM and measured upto 120 mins by LC-MS/MS analysis. The format is ADME, cell-based. The conditions noted are these: Caco-2. In outline:
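Apical-to-basolateral passive permeability across Caco-2 monolayers, run in the presence of inhibitors of the efflux transporters P-gp, BCRP and MRP2.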

Series [2] is described as follows: Lipophilicity, log D of compound at 7.4 by LC-MS analysis. To be noted: pH 7.4. The format is physicochemical. The method in brief: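 ChromlogD at pH 7.4: retention time on an LCMS system with an aqueous mobile phase, converted to lipophilicity with a calibration curve.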
A short description of series [3]: Volume of distribution at steady state in Wistar Han rat at 0.9 mg/kg, po or 0.5 mg/kg, iv. The format is ADME, organism-based. To be noted: in vivo.
Series [4] is described as follows: AUC in Wistar Han rat at 0.9 mg/kg, po or 0.5 mg/kg, iv. The format is ADME, organism-based. More on the design: dose 0.9 mg/kg, route po. To be noted: in vivo.
Series [5] is described as follows: Metabolic stability in human liver microsomes assessed as intrinsic clearance by LC-MS/MS analysis. The format is ADME, Microsome. The conditions noted are these: read-out: CLH. In outline: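 Human liver microsomes, compound incubated; intrinsic clearance from disappearance of the parent compound over time.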
The target in the next series is Cytochrome P450 2C19 (Homo sapiens, UniProt P33261). Put plainly: Inhibition of CYP2C19 (unknown origin). The format is ADME.
Chain of Cytochrome P450 2C19 (P33261 whole entry): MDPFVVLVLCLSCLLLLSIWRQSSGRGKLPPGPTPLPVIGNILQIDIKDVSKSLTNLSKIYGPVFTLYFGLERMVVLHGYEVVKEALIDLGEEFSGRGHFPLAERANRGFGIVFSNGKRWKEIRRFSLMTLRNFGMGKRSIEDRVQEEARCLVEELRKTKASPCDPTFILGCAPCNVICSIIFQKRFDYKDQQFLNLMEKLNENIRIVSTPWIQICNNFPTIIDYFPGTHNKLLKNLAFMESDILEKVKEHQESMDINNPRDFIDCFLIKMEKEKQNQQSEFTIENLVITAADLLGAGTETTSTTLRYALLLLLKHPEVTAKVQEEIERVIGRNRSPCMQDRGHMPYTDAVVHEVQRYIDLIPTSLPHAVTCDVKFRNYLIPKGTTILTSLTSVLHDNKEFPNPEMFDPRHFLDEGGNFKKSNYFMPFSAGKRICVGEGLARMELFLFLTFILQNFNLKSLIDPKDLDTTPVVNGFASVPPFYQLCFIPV
Series [6] can be described thus: Solubility of compound in PBS at pH 7.4 incubated for 20 to 24 hrs under shaking condition by LC-MS analysis. The format is physicochemical. The conditions noted are these: time 20-24 hrs. In outline: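 Dried-DMSO solubility: 10 mM DMSO stock dried down, residue resolubilized in 0.1 M phosphate buffer, pH 7.4.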
For series [7], the target named is Voltage-gated inwardly rectifying potassium channel KCNH2 (Homo sapiens, UniProt Q12809). The experiment in a line: Inhibition of human ERG. The format is toxicity.
Chain of Voltage-gated inwardly rectifying potassium channel KCNH2 (Q12809 whole entry): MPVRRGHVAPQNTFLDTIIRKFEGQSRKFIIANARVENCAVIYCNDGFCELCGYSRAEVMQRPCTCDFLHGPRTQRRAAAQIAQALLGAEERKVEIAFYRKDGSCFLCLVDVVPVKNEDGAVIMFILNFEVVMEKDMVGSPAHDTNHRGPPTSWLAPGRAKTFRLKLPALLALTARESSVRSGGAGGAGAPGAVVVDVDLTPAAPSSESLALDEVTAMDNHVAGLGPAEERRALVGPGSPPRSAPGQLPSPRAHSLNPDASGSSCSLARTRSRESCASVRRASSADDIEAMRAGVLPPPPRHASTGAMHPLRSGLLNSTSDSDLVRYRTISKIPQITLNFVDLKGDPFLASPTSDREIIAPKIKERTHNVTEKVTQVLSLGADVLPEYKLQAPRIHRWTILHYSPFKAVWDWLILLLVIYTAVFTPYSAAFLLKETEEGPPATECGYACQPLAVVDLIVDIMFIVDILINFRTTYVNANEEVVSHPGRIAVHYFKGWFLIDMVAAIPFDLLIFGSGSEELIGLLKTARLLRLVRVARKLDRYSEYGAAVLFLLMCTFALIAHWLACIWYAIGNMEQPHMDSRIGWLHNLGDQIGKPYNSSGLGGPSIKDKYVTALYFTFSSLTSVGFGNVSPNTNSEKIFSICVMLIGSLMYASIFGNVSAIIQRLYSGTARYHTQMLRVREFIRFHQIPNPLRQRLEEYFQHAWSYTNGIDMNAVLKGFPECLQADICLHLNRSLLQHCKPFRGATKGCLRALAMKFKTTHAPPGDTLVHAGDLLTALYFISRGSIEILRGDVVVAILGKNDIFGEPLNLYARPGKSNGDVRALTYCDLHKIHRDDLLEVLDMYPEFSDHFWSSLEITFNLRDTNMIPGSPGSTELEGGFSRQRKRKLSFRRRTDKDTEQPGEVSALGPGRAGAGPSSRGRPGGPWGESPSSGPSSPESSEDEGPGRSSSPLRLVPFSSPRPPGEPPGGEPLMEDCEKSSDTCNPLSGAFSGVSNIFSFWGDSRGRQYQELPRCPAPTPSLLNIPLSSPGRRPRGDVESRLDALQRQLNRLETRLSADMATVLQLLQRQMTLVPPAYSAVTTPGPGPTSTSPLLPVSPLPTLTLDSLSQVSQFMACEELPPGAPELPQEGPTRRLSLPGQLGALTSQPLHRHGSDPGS
The target in the next series is T1, Cytochrome P450 1A2 (Homo sapiens, UniProt P05177).
T1 sequence (P05177 whole entry): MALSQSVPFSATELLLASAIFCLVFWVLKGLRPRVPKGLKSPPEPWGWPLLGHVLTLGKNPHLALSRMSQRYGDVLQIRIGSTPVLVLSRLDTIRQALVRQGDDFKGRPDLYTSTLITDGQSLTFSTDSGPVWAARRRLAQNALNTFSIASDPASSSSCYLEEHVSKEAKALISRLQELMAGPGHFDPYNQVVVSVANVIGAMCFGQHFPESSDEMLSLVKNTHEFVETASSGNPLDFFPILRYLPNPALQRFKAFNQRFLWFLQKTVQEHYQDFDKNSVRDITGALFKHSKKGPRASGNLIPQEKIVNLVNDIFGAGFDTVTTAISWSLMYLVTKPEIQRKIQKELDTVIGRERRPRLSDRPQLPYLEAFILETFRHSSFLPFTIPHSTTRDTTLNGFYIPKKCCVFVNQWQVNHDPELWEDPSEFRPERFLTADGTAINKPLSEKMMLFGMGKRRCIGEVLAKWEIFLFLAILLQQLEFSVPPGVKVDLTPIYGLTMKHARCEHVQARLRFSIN
The experiment in a line: Inhibition of CYP1A2 (unknown origin). The format is ADME.

For series [8], the target named is T2, Mucosa-associated lymphoid tissue lymphoma translocation protein 1 (Homo sapiens, UniProt Q9UDY8).
T2 sequence (Q9UDY8 whole entry): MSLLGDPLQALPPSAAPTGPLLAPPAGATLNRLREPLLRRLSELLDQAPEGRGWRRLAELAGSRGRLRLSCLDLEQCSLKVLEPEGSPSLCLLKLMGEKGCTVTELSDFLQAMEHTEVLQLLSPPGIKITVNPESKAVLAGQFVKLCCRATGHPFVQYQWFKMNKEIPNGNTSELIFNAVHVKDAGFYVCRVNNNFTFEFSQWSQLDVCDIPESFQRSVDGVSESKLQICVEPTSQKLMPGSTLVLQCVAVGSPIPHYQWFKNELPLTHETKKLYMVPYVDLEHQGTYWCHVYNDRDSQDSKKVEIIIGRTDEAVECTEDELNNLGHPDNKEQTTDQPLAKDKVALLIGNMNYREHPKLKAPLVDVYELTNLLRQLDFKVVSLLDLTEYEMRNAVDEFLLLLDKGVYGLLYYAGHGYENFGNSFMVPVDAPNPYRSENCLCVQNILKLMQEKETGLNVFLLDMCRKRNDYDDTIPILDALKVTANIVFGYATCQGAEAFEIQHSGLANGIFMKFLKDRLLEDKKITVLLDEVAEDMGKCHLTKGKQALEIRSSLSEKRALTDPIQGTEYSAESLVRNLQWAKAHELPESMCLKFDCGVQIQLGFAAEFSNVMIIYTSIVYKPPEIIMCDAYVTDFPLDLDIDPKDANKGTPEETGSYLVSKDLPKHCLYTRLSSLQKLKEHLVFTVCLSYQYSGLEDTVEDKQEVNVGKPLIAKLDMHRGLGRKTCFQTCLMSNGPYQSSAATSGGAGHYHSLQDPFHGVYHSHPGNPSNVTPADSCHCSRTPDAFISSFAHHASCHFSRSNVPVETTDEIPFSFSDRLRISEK
The experiment in a line: Inhibition of human MALT1 in human MCF7 cells assessed as MALT1 mediated cleavage of human A20 in cytosol by fluorescence microscopy. The format is subcellular. In outline:
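Cellular MALT1 activity in MCF7 cells, read as inhibition of MALT1-mediated cleavage of human A20.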

A short description of series [9]: Oral bioavailability in Wistar Han rat at 0.9 mg/kg. The format is ADME, organism-based. The conditions noted are these: in vivo.
Series [10] deals with T2, Mucosa-associated lymphoid tissue lymphoma translocation protein 1. The experiment in a line: Inhibition of human MALT1 assessed as cleavage of substrate using fluorescent labeled Ac-LRSR-Rh110 peptide as substrate incubated for 30 mins followed by substrate addition and measured after 3 to 4 hrs by FRET assay. In outline:
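Fluorogenic MALT1 cleavage assay with the tetrapeptide LRSR carrying rhodamine 110 and a non-fluorescent quencher; signal read as FRET. Horseradish peroxidase and resazurin redox counter-assays used to exclude artefacts. Values are the mean of at least three independent measurements, with standard deviation.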

Series [11] can be described thus: Half life in Wistar Han rat at 0.9 mg/kg, po or 0.5 mg/kg, iv. The format is ADME, organism-based. The conditions noted are these: in vivo.
Another series addresses Cytochrome P450 3A4 (Homo sapiens, UniProt P08684). The experiment in a line: Inhibition of CYP3A4 (unknown origin). The format is ADME.
For a further series, the target named is Cytochrome P450 2C9 (Homo sapiens, UniProt P11712). Put plainly: Inhibition of CYP2C9 (unknown origin). The format is ADME.
Chain of Cytochrome P450 2C9 (P11712 whole entry): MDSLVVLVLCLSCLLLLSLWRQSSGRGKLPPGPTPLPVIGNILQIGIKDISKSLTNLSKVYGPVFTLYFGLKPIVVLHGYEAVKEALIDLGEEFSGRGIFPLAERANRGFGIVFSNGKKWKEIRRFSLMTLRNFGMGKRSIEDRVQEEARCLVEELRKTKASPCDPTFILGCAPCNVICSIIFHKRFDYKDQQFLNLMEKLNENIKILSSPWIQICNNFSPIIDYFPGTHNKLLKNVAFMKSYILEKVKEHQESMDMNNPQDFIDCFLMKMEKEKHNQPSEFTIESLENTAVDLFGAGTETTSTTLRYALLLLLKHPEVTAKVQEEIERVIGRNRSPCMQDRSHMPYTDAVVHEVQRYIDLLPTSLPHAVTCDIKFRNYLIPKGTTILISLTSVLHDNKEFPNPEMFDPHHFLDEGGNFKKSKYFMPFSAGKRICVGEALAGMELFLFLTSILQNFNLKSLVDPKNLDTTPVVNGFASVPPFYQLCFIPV
The next series concerns the target Cytochrome P450 2D6 (Homo sapiens, UniProt P10635). Put plainly: Inhibition of CYP2D6 (unknown origin). The format is ADME.

Converted amounts (≈) assume the structure as drawn.

Chain of Cytochrome P450 2D6 (P10635 whole entry): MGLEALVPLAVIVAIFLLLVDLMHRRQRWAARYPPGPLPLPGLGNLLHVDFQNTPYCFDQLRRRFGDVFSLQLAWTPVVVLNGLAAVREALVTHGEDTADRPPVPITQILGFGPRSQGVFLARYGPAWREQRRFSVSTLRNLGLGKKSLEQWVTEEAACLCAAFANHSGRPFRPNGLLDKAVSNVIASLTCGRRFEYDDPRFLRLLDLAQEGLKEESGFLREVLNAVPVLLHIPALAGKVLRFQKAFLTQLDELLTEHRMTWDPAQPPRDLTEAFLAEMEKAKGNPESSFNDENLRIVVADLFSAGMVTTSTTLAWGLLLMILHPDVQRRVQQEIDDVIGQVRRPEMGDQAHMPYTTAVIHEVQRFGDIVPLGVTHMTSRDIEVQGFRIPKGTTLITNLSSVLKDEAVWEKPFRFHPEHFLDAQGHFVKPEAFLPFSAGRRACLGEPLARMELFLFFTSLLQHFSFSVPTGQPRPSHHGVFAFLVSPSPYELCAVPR
Chain of Cytochrome P450 3A4 (P08684 whole entry): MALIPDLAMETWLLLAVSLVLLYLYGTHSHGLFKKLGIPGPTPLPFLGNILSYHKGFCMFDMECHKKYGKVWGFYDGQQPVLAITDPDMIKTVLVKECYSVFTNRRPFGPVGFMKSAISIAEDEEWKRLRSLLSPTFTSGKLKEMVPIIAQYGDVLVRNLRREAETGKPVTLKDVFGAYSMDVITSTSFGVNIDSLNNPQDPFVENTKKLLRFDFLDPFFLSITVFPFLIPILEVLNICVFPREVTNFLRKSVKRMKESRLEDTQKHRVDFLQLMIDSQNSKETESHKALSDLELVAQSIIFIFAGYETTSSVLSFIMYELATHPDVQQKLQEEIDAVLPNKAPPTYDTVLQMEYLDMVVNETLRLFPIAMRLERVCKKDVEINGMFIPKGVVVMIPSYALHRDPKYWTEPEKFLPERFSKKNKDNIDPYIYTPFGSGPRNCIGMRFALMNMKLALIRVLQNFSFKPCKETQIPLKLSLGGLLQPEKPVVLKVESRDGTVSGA

The compound `FC(F)(F)c1nccc(N[C@H]2CC[C@@H](Nc3ccc4nnc(Cl)n4n3)CC2)n1` yielded a Papp A→B at 2 h, 10 µM in series [1] of 44 ×10⁻⁶ cm/s. In series [2], this compound returned a logD of 3.1. The compound also yielded a Vdss in [3] of 2.2 L/kg. The compound also had an AUC in series [4] of 3.21 µM·h. Also, in series [5], the microsomal CLint is < 3 µL/min/mg. Besides, the IC50 at Cytochrome P450 2C19 was 14 µM; in [7], 24 µM; against Cytochrome P450 1A2, > 30 µM; in [8] it was 3.2 µM; in series [10], 0.3 µM; at Cytochrome P450 3A4, 18 µM. Further, the IC50 at Cytochrome P450 2C9 is 10 µM; against Cytochrome P450 2D6 it was > 30 µM. Moreover, the solubility in series [6] was found to be 19 µM (≈ 7.84 µg/mL). In series [9], this compound registered a bioavailability of 72%. For the same compound, the half-life in series [11] was 4 h.
